{"source": "ChEMBL document CHEMBL4052683", "about": "“The discovery of benzoxazine sulfonamide inhibitors of NaV1.7: Tools that bridge efficacy and target engagement” (Bioorg Med Chem Lett, 2017)", "key": {"Plasma [1]": {"test_system": "Plasma", "experiment": "Plasma concentration in C57BL/6 mouse model of histamine-induced pruritus at 60 mg/kg, po", "type": "ADME, organism-based", "settings": "in vivo", "method_in_brief": "(§1)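 Male C57BL/6 mice got 30, 60 or 100 mg/kg PO in 30% hydroxypropyl β-cyclodextrin, pH 10.0, 120 min before the test. Histamine (8.15mM) was given intradermally to the nape of the neck just before testing, and scratch bouts were counted over 0–30 min. Diphenhydramine 30 mg/kg PO in water, 90 min before, served as control. Unbound plasma concentrations were measured.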"}, "Plasma [2]": {"test_system": "Plasma", "experiment": "Unbound plasma concentration in C57BL/6 mouse model of formalin-induced nociception behavior at 30 mg/kg, po", "type": "ADME, organism-based", "settings": "in vivo", "method_in_brief": "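The formalin arm received 2% formalin subcutaneously into the dorsal hind paw, and total phase II licking and lifting was scored. The pruritus arm was dosed 120 min before histamine (8.15mM, intradermal, nape of neck), and scratch bouts were counted over 0-30 min. Unbound plasma concentration was determined at each dose.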"}, "[3]": {"experiment": "Apparent permeability in MDCK vector control cells at 5 uM", "settings": "dog"}, "Plasma [4]": {"test_system": "Plasma", "experiment": "Plasma concentration in C57BL/6 mouse model of histamine-induced pruritus at 100 mg/kg, po", "type": "ADME, organism-based", "settings": "in vivo", "method_in_brief": "as §1"}, "[5]": {"experiment": "Ratio of unbound plasma concentration in C57BL/6 mouse model of formalin-induced nociception behavior at 30 mg/kg, po to IC50 for mouse Nav1.7 by whole cell voltage clamp method", "method_in_brief": "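Male C57BL/6 mice got 30, 60 or 100 mg/kg PO in 30% (w/v) hydroxypropyl β-cyclodextrin in water, pH 10.0 with KOH. Formalin (2%) was injected subcutaneously into the dorsal hind paw, and total phase II paw licking and lifting were scored. Morphine sulfate 3 mg/kg SC served as control. Unbound plasma concentration was divided by the mouse NaV1.7 IC50.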"}}, "data": [{"smiles": "N#Cc1cc(C(F)(F)F)ccc1N1CCOc2cc(S(=O)(=O)Nc3nccs3)c(F)cc21", "values": [{"measurement": "concentration", "setting": "Plasma [1]", "value": 109, "unit": "µM"}, {"measurement": "Cp(f)", "setting": "Plasma [2]", "value": 0.3, "unit": "µM"}, {"measurement": "Papp at 5 µM", "setting": "[3]", "value": 190, "unit": "nm/s"}, {"measurement": "concentration", "setting": "Plasma [4]", "value": 113, "unit": "µM"}, {"measurement": "Ratio", "setting": "[5]", "value": 5}]}]}
